From ChEMBL document CHEMBL1126685, “Bronchodilator activity of xanthine derivatives substituted with functional groups at the 1- or 7-position” (J Med Chem, 1993)

How the values were obtained:
Cavia porcellus [1] = organism: Cavia porcellus; assay: Effective concentration required in vitro for tracheal muscle (from male Hartley guinea pigs) relaxation; format: functional; conditions: Trachea
Outline: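 Tracheal ring chains from male Hartley guinea pigs (300–500 g), 37 °C Krebs-Henseleit pH 7.4, 95% O2–5% CO2, 0.5 g tension, spontaneous tone; cumulative compound addition, isotonic recording.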

Adenosine receptor A1 [2] = target: T1, Adenosine receptor A1 (Cavia porcellus, UniProt P47745); assay: Binding affinity against Adenosine A1 receptor of cerebral cortex using [3H]-CPX; format: tissue-based
T1 sequence (P47745 whole entry): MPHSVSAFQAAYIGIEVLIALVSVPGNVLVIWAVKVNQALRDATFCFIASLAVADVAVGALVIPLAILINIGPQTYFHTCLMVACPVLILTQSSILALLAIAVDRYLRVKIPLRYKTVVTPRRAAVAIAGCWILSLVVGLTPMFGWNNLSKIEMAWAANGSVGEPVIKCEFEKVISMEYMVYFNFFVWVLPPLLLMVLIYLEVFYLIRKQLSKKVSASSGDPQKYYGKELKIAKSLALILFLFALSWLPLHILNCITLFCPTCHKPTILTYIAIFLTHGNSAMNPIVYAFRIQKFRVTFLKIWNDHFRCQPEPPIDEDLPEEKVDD

Cavia porcellus [3] = assay: Positive chronotropic effect, 15% increase in heart rate of male Hartley guinea pigs on intraduodenal administration (mean of 3-5 animals); format: functional
Outline: (§1)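 Urethane-anesthetized (1.5 g/kg ip), ventilated male Hartley guinea pigs; compound suspended in 0.5% carboxymethylcellulose given intraduodenally 5 min before iv acetylcholine 40 μg/kg (jugular, every 15 min, after three stable responses); Konzett–Rossler overflow bronchospasm and carotid-pulse heart rate followed 110 min.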

Cavia porcellus [4] = assay: Bronchodilatory effect, 50% inhibition of spasmogen-induced response in male Hartley guinea pigs on intraduodenal administration; format: functional; outline: as §1
Cavia porcellus [5] = organism: Cavia porcellus; assay: In vitro guinea pig heart stimulation (right atrium); format: functional; conditions: Cardiac atrium
Outline: (§2)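 Isolated right atrium of male Hartley guinea pigs, 25 °C Krebs-Henseleit gassed 95% O2–5% CO2, 0.5 g tension; cumulative concentrations; beating rate via cardiometer triggered by isometric contraction. EC15 = concentration raising rate 15% above unstimulated; 3–5 experiments.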

Adenosine receptor A1 [6] = target: T1, Adenosine receptor A1; assay: Binding affinity against adenosine A1 receptor of cerebral cortex using [3H]CPX as a radioligand; format: tissue-based
[7] = target: cyclic AMP phosphodiesterase (guinea pig); assay: Inhibition of cyclic AMP-phosphodiesterase ( PDE) in the supernatant of tracheal muscle homogenate
[8] = target: Adenosine A2 receptor (guinea pig); assay: Binding affinity against adenosine A2 receptor of striatal membrane using [3H]CGS-21680 as a radioligand
[9] = Bronchoselectivity expressed as ratio of stimulatory activity in the right atrium (EC15) to relaxant activity in the tracheal muscle (EC50); format: functional, Cardiac atrium
[10] = Bronchoselectivity, ratio of positive chronotropic action (ED15) to bronchodilator action (ED50); format: functional
Cavia porcellus [11] = organism: Cavia porcellus; assay: Effective concentration required in vitro for heart stimulation (right atrium) in guinea pig; format: functional; conditions: Cardiac atrium; outline: as §2
[12] = Bronchoselectivity expressed as ratio of positive chronotropic action (ED15) to bronchodilator action (ED50)

CCCCn1c(=O)c2c(ncn2CC(C)=O)n(CCCC)c1=O [DENBUFYLLINE]
EC50 (Cavia porcellus [1]): 0.01 µM | Ki (Adenosine receptor A1 [2]): 16.5 µM | ED15 (Cavia porcellus [3]): 90 mg/kg | ED50 (Cavia porcellus [4]): 5.9 mg/kg | EC15 (Cavia porcellus [5]): 6 µM

CCCn1c(=O)n(C)c(=O)c2c1ncn2CC(C)=O
Ki (Adenosine receptor A1 [6]): 95.7 µM | EC50 (Cavia porcellus [1]): 1.9 µM | Ki [7]: 20.7 µM | ED15 (Cavia porcellus [3]): 30 mg/kg | ED50 (Cavia porcellus [4]): 1.49 mg/kg | Ki [8]: > 200 µM | Selectivity [9]: 19.7 | Selectivity [10]: 20.1 | EC15 (Cavia porcellus [11]): 37.5 µM

C=CCCn1c(=O)c2[nH]cnc2n(CCC)c1=O
Ki (Adenosine receptor A1 [6]): 0.06 µM | EC50 (Cavia porcellus [1]): 0.2 µM | Ki [7]: 14.6 µM | ED15 (Cavia porcellus [3]): 11 mg/kg | Selectivity [12]: 6 | ED50 (Cavia porcellus [4]): 1.84 mg/kg | Ki [8]: 3.2 µM | Selectivity [9]: 22.5 | EC15 (Cavia porcellus [11]): 4.5 µM

CCCn1c(=O)n(CCCOC)c(=O)c2[nH]cnc21
Ki (Adenosine receptor A1 [6]): 12.4 µM | EC50 (Cavia porcellus [1]): 2.9 µM | Ki [7]: 48.7 µM | ED15 (Cavia porcellus [3]): 10.7 mg/kg | ED50 (Cavia porcellus [4]): 0.72 mg/kg | Ki [8]: 15.7 µM | Selectivity [9]: 10.8 | Selectivity [10]: 14.9 | EC15 (Cavia porcellus [11]): 31.3 µM

CCCn1c(=O)n(C)c(=O)c2c1ncn2CCOCC
Ki (Adenosine receptor A1 [6]): 24.3 µM | EC50 (Cavia porcellus [1]): 4.6 µM | Ki [7]: 136 µM | ED15 (Cavia porcellus [3]): 25.2 mg/kg | ED50 (Cavia porcellus [4]): 12.1 mg/kg | Ki [8]: 22.9 µM | Selectivity [9]: 21.7 | Selectivity [10]: 2.1 | EC15 (Cavia porcellus [11]): > 100 µM
